Results reported in ChEMBL document CHEMBL1149790, “Synthesis of some novel thiourea derivatives obtained from 5-[(4-aminophenoxy)methyl]-4-alkyl/aryl-2,4-dihydro-3H-1,2,4-triazole-3-thiones and evaluation as antiviral/anti-HIV and anti-tuberculosis agents” (Eur J Med Chem, 2008).
In brackets after ≈: the same amount, converted by molar mass. Activity calls are given as the source filed them. No cut-off for these calls is given here.

Assays:
[1] = system: Vero; assay: Cytotoxicity against african green monkey Vero cells; type: cell-based; conditions: chlorocebus sabaeus
Outline: (§1)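 Uninfected cell cultures exposed to test compounds alongside antiviral assays; minimum cytotoxic concentration (MCC) = concentration causing a microscopically detectable alteration of cell morphology.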

[2] = system: Coxsackievirus B4; assay: Antiviral activity against Coxsackie virus B4 in african green monkey Vero cells assessed as reduction of virus-induced cytopathogenicity; type: functional; conditions: Enterovirus B
Outline: (§2)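 Confluent cell monolayers (E6SM, HEL, HeLa or Vero, per line) inoculated with 100 CCID50 virus; 1 h adsorption, residual virus removed, then incubated with compound at 400, 200, 100 … µg/ml. Cytopathicity scored once complete in untreated virus controls; MIC = concentration inhibiting virus-induced cytopathicity.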

[3] = system: Respiratory syncytial virus; assay: Antiviral activity against respiratory syncytial virus in human HeLa cells assessed as inhibition of virus-induced cytopathogenicity; type: functional; outline: as §2
[4] = system: Vesicular stomatitis virus; assay: Antiviral activity against vesicular stomatitis virus in human HeLa cells assessed as inhibition of virus-induced cytopathogenicity; type: functional; outline: as §2
[5] = Cytotoxicity against human MT4 cells by MTT assay; type: cell-based
Outline: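 Mock-infected MT-4 cells (6 × 10⁵ cells/ml) with serial five-fold compound dilutions in triplicate; MTT reduction read at 540 and 690 nm after 5 days, median OD of three wells; CC50 = concentration reducing OD540 of mock-infected control by 50%.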

[6] = system: Human alphaherpesvirus 1; assay: Antiviral activity against thymidine kinase deficient and acyclovir resistant HSV1 KOS in human HEL cells assessed as reduction of virus-induced cytopathogenicity; type: functional; conditions: Human alphaherpesvirus 1, KOS; outline: as §2
[7] = system: Sindbis virus; assay: Antiviral activity against Sindbis virus in african green monkey Vero cells assessed as reduction of virus-induced cytopathogenicity; type: functional; outline: as §2
[8] = system: Vesicular stomatitis virus; assay: Antiviral activity against in Vesicular stomatitis virus in human HEL cells assessed as reduction of virus-induced cytopathogenicity; type: functional; outline: as §2
[9] = system: Human alphaherpesvirus 3; assay: Antiviral activity against TK- VZV 07/1 infected HEL cells assessed as reduction in virus plaque formation; type: functional, organism-based; conditions: Human alphaherpesvirus 3, 07/1, HEL
[10] = Cytotoxicity against human HEL cells assessed as reduction of cell growth; type: cell-based
Outline: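 HEL cells; CC50 = compound concentration reducing cell growth by 50%.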

[11] = system: Human alphaherpesvirus 1; assay: Antiviral activity against HSV1 KOS in human E6SM cells assessed as reduction of virus-induced cytopathogenicity; type: functional; conditions: Human alphaherpesvirus 1, KOS; outline: as §2
[12] = Cytotoxicity against human HeLa cells; type: cell-based; outline: as §1
[13] = system: Human alphaherpesvirus 2; assay: Antiviral activity against HSV2 G in human E6SM cells assessed as reduction of virus-induced cytopathogenicity; type: functional; conditions: Human alphaherpesvirus 2, G; outline: as §2
[14] = system: Human alphaherpesvirus 1; assay: Antiviral activity against thymidine kinase deficient and acyclovir resistant HSV1 KOS in human E6SM cells assessed as reduction of virus-induced cytopathogenicity; type: functional; conditions: Human alphaherpesvirus 1, KOS; outline: as §2
[15] = system: Human betaherpesvirus 5; assay: Antiviral activity against human cytomegalovirus AD169 infected HEL cells assessed as reduction in virus plaque formation; type: functional, organism-based; conditions: Human betaherpesvirus 5, AD169, HEL
[16] = Cytotoxicity against human E6SM cells; type: cell-based; conditions: E6SM cells; outline: as §1
[17] = system: Coxsackievirus B4; assay: Antiviral activity against Coxsackie virus B4 in human HeLa cells assessed as inhibition of virus-induced cytopathogenicity; type: functional; conditions: Enterovirus B; outline: as §2
[18] = system: Human respirovirus 3; assay: Antiviral activity against Parainfluenza 3 virus in african green monkey Vero cells assessed as reduction of virus-induced cytopathogenicity; type: functional; outline: as §2
[19] = system: Human immunodeficiency virus 1; assay: Antiviral activity against HIV1 3B in human MT4 cells assessed as protection against virus-induced cytopathogenicity by MTT assay; type: functional, organism-based; parameters: Activity: concentration or dose not given beside the values; conditions: for IC50: Human immunodeficiency virus 1, 3B, MT4
Outline: (§3)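 MT-4 cells at 6 × 10⁵ cells/ml infected with HIV-1 IIIB or HIV-2 ROD at 100–300 CCID50; compounds in serial five-fold dilutions, triplicate mock- and virus-infected wells. MTT viability read at 540 and 690 nm after 5 days, median OD of three wells; EC50 = 50% protection from viral cytopathic effect.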

[20] = system: Human alphaherpesvirus 1; assay: Antiviral activity against HSV1 KOS in human HEL cells assessed as reduction of virus-induced cytopathogenicity; type: functional; conditions: Human alphaherpesvirus 1, KOS; outline: as §2
[21] = system: Human immunodeficiency virus 2; assay: Antiviral activity against HIV2 ROD in human MT4 cells assessed as protection against virus-induced cytopathogenicity by MTT assay; type: functional, organism-based; parameters: Activity: concentration or dose not given beside the values; conditions: for IC50: Human immunodeficiency virus 2, ROD, MT4; outline: as §3
[22] = system: Mycobacterium tuberculosis; assay: Antitubercular activity against Mycobacterium tuberculosis H37Rv at 6.25 ug/ml by MABA assay; type: functional
[23] = system: Mammalian orthoreovirus 1; assay: Antiviral activity against Reo virus 1 in african green monkey Vero cells assessed as reduction of virus-induced cytopathogenicity; type: functional; outline: as §2
[24] = Cytotoxicity against human HEL cells assessed as alteration of cell morphology; type: cell-based; outline: as §1
[25] = system: Vesicular stomatitis virus; assay: Antiviral activity against in Vesicular stomatitis virus in human E6SM cells assessed as reduction of virus-induced cytopathogenicity; type: functional; outline: as §2
[26] = system: Human alphaherpesvirus 3; assay: Antiviral activity against TK+ VZV OKA infected HEL cells assessed as reduction in virus plaque formation; type: functional, organism-based; conditions: Human alphaherpesvirus 3, OKA
[27] = system: Human alphaherpesvirus 2; assay: Antiviral activity against HSV2 G in human HEL cells assessed as reduction of virus-induced cytopathogenicity; type: functional; conditions: Human alphaherpesvirus 2, G; outline: as §2
[28] = system: Punta Toro virus; assay: Antiviral activity against Punta Toro virus in african green monkey Vero cells assessed as reduction of virus-induced cytopathogenicity; type: functional; outline: as §2
[29] = system: Human betaherpesvirus 5; assay: Antiviral activity against human cytomegalovirus Davis infected HEL cells assessed as reduction in virus plaque formation; type: functional, organism-based; conditions: Human betaherpesvirus 5, Davis

SMILES	Activity [1] [µg/mL]	MIC [2] [µg/mL]	MIC [3] [µg/mL]	MIC [4] [µg/mL]	CC50 [5] [µg/mL]	MIC [6] [µg/mL]	MIC [7] [µg/mL]	MIC [8] [µg/mL]	EC50 [9] [µg/mL]	CC50 [10] [µg/mL]	MIC [11] [µg/mL]	MCC [12] [µg/mL]	MIC [13] [µg/mL]	MIC [14] [µg/mL]	EC50 [15] [µg/mL]	MCC [16] [µg/mL]	MIC [17] [µg/mL]	MIC [18] [µg/mL]	Activity [19] [%]	IC50 [19] [µg/mL]	further results
C=CCNC(=S)Nc1ccc(OCc2n[nH]c(=S)n2CC=C)cc1	400	48 (≈ 133 µM)	> 80	> 80	71.5 (≈ 198 µM)	240 (≈ 664 µM)	> 80	> 400	46 (≈ 127 µM)	> 50	240 (≈ 664 µM)	400	240 (≈ 664 µM)	240 (≈ 664 µM)	100 (≈ 277 µM)	> 400	> 80	> 80	3	> 66.5	MIC [20]: 240 µg/mL (≈ 664 µM); Activity [21]: 1%; IC50 [21]: > 69.7 µg/mL; inhibition at 6.25 µg/mL [22]: 59%; MIC [23]: > 80 µg/mL; MCC [24]: > 400 µg/mL; MIC [25]: > 400 µg/mL; EC50 [26]: 41 µg/mL (≈ 113 µM); MIC [27]: 240 µg/mL (≈ 664 µM); MIC [28]: > 80 µg/mL; EC50 [29]: 77 µg/mL (≈ 213 µM)
CCn1c(COc2ccc(NC(=S)NC)cc2)n[nH]c1=S	400	> 80	> 80	> 80	76.8 (≈ 237 µM)	> 400	> 80	> 400	88 (≈ 272 µM)	> 50	> 400	400	> 400	> 400	63 (≈ 195 µM)	> 400	> 80	> 80	1.5	> 68.1	MIC [20]: > 400 µg/mL; Activity [21]: 2%; IC50 [21]: > 77.9 µg/mL; Activity [22]: inactive; MIC [23]: > 80 µg/mL; MCC [24]: > 400 µg/mL; MIC [25]: > 400 µg/mL; EC50 [26]: > 100 µg/mL; MIC [27]: > 400 µg/mL; MIC [28]: > 80 µg/mL; EC50 [29]: > 100 µg/mL
Nc1ccc(OCc2n[nH]c(=S)n2-c2ccccc2)cc1	400	48 (≈ 161 µM)	> 400	> 400	> 125	> 400	> 80	> 400	> 100	> 50	> 400	> 400	240 (≈ 804 µM)	> 400	> 100	> 400	> 400	> 80	2	> 125	MIC [20]: > 400 µg/mL; Activity [21]: 2.5%; IC50 [21]: > 125 µg/mL; Activity [22]: inactive; MIC [23]: > 80 µg/mL; MCC [24]: > 400 µg/mL; MIC [25]: > 400 µg/mL; EC50 [26]: > 100 µg/mL; MIC [27]: 240 µg/mL (≈ 804 µM); MIC [28]: > 80 µg/mL; EC50 [29]: > 100 µg/mL
C=CCn1c(COc2ccc(NC(=S)NCC)cc2)n[nH]c1=S	400	80 (≈ 229 µM)	> 80	> 80	90 (≈ 258 µM)	> 400	> 80	> 400	64 (≈ 183 µM)	> 50	> 400	400	> 400	> 400	> 100	> 400	> 80	> 80	4	> 76.5	MIC [20]: > 400 µg/mL; Activity [21]: 2.5%; IC50 [21]: > 86.2 µg/mL; Activity [22]: inactive; MIC [23]: > 80 µg/mL; MCC [24]: > 400 µg/mL; MIC [25]: > 400 µg/mL; EC50 [26]: 64 µg/mL (≈ 183 µM); MIC [27]: > 400 µg/mL; MIC [28]: > 80 µg/mL; EC50 [29]: > 100 µg/mL
